Laboratory results reported in ChEMBL document CHEMBL4325909, “Synthesis and evaluation of chalcone analogues containing a 4-oxoquinazolin-2-yl group as potential anti-tumor agents” (Eur J Med Chem, 2019).

Experiments:
HCT-116 [1] = assay: Cytotoxicity against human HCT116 cells assessed as reduction in cell viability at 20 uM after 72 hrs by MTS assay relative to control; assay type: functional
In short: (§1)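 Cells grown in DMEM with 10% FBS at 37 °C, 5% CO2, exposed to 20 μM for 72 h. Proliferation read by MTS and inhibition expressed relative to vehicle. ≥50% inhibition counted as active. Triplicate wells, three independent experiments.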

MCF7 [2] = assay: Cytotoxicity against human MCF7 cells assessed as reduction in cell viability at 20 uM after 72 hrs by MTS assay relative to control; assay type: functional; in short: as §1
HCT-116 [3] = assay: Cytotoxicity against human HCT116 cells assessed as reduction in cell viability after 72 hrs by MTS assay; assay type: functional, cell-based; conditions: HCT-116, 72 h
In short: (§2)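 Cells kept in DMEM with 10% FBS at 37 °C, 5% CO2. Proliferation read by MTS (CellTiter 96 AQueous One) 72 h after exposure across a concentration range. IC50 is the concentration giving 50% proliferation inhibition. Triplicate wells, three independent experiments, mean ± SD.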

MCF7 [4] = assay: Cytotoxicity against human MCF7 cells assessed as reduction in cell viability after 72 hrs by MTS assay; assay type: functional, cell-based; conditions: MCF7, 72 h; in short: as §2
HeLa = assay: Cytotoxicity against human HeLa cells assessed as reduction in cell viability after 72 hrs by MTS assay; assay type: functional, cell-based
In short: (§3)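 MTS (CellTiter 96 AQueous One) proliferation read after 72 h of exposure across a concentration range. IC50 is the concentration giving 50% proliferation inhibition. Triplicate determinations in three independent experiments, mean ± SD.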

MCF-10A = assay: Cytotoxicity against human MCF10A cells assessed as reduction in cell viability after 72 hrs by MTS assay; assay type: cell-based; in short: as §3
HT-29 = assay: Cytotoxicity against human HT-29 cells assessed as reduction in cell viability after 72 hrs by MTS assay; assay type: functional, cell-based; conditions: HT-29, 72 h; in short: as §3
MDA-MB-231 = assay: Cytotoxicity against human MDA-MB-231 cells assessed as reduction in cell viability after 72 hrs by MTS assay; assay type: functional, cell-based; conditions: MDA-MB-231, 72 h; in short: as §3
A549 = assay: Cytotoxicity against human A549 cells assessed as reduction in cell viability after 72 hrs by MTS assay; assay type: functional, cell-based; conditions: A549, 72 h; in short: as §3

Compound	Activity (HCT-116 [1])	Activity (MCF7 [2])	IC50 (HCT-116 [3]) [µM]	IC50 (MCF7 [4]) [µM]	IC50 (HeLa) [µM]	IC50 (MCF-10A) [µM]	IC50 (HT-29) [µM]	IC50 (MDA-MB-231) [µM]	IC50 (A549) [µM]
COc1ccc(/C=C/C(=O)c2nc3ccccc3c(=O)[nH]2)cc1OC	< 50%	< 50%	> 20	> 20					
N#Cc1ccc(/C=C/C(=O)c2nc3ccccc3c(=O)[nH]2)cc1	>=50%	>=50%	19.8	> 20					
COc1ccc(C(=O)/C=C/c2nc3ccccc3c(=O)[nH]2)cc1	>=50%	>=50%	10	10.2					
O=C(/C=C/c1ccco1)c1nc2ccccc2c(=O)[nH]1	>=50%	>=50%	> 20	> 20					
COc1ccccc1/C=C/C(=O)c1nc2ccccc2c(=O)[nH]1	< 50%	>=50%	> 20	> 20					
COc1ccccc1C(=O)/C=C/c1nc2ccccc2c(=O)[nH]1	>=50%	>=50%	3.91	4.3	13.4	5.26	6.71	15.7	13.7
COc1ccc(/C=C/C(=O)c2nc3ccccc3c(=O)[nH]2)c(OC)c1	< 50%	< 50%	> 20	> 20					
O=C(/C=C/c1nc2ccccc2c(=O)[nH]1)c1ccc(Br)cc1	>=50%	>=50%	4.74	3.75	16.1	11.3	> 20	18.3	19.5
O=C(/C=C/c1ccccn1)c1nc2ccccc2c(=O)[nH]1	>=50%	>=50%	> 20	> 20					
COc1cc(C(=O)/C=C/c2nc3ccccc3c(=O)[nH]2)cc(OC)c1OC	>=50%	>=50%	12.8	13.9					
COc1cccc(/C=C/C(=O)c2nc3ccccc3c(=O)[nH]2)c1	>=50%	>=50%	14.7	15.5					
O=c1[nH]cc(F)c(=O)[nH]1 [FLUOROURACIL]					> 20	> 20	9.99	> 20	15
Nc1ccc(C(=O)/C=C/c2nc3ccccc3c(=O)[nH]2)cc1	< 50%	< 50%	> 20	> 20					
O=C(/C=C/c1nc2ccccc2c(=O)[nH]1)c1ccc(O)cc1	>=50%	>=50%	4.11	4.92	9.44	6.12	10.7	16.5	15.1
Cc1ccc(C(=O)/C=C/c2nc3ccccc3c(=O)[nH]2)cc1	>=50%	>=50%	5.75	9.44					
O=C(/C=C/c1ccncc1)c1nc2ccccc2c(=O)[nH]1	>=50%	< 50%	> 20	> 20					
COc1cc(/C=C/C(=O)c2nc3ccccc3c(=O)[nH]2)cc(OC)c1OC	>=50%	< 50%	> 20	> 20					
O=C(/C=C/c1nc2ccccc2c(=O)[nH]1)c1ccc(Cl)cc1	>=50%	>=50%	6.1	6.09					
Cc1ccc(/C=C/C(=O)c2nc3ccccc3c(=O)[nH]2)cc1	>=50%	< 50%	> 20	> 20					

Compound	Activity (HCT-116 [1])	Activity (MCF7 [2])	IC50 (HCT-116 [3]) [µM]	IC50 (MCF7 [4]) [µM]	IC50 (HeLa) [µM]	IC50 (MCF-10A) [µM]	IC50 (HT-29) [µM]	IC50 (MDA-MB-231) [µM]	IC50 (A549) [µM]
O=C(/C=C/c1ccc(F)cc1)c1nc2ccccc2c(=O)[nH]1	>=50%	>=50%	15.2	> 20					
O=C(/C=C/c1nc2ccccc2c(=O)[nH]1)c1ccc(C(F)(F)F)cc1	< 50%	< 50%	> 20	> 20					
COc1cc(C(=O)/C=C/c2nc3ccccc3c(=O)[nH]2)ccc1O	>=50%	>=50%	4.58	6.05					
COc1ccc(C(=O)/C=C/c2nc3ccccc3c(=O)[nH]2)c(OC)c1	>=50%	>=50%	4.08	4.49	12.7	9.14	8.77	14.3	15.5
Cc1ccc(C(=O)/C=C/c2nc3ccccc3c(=O)[nH]2)c(C)c1	>=50%	>=50%	4.77	4.5	9.55	5.47	12.5	15.3	13.3
COc1cc(OC)c(C(=O)/C=C/c2nc3ccccc3c(=O)[nH]2)c(OC)c1	>=50%	>=50%	5.57	5.02					
O=C(/C=C/c1nc2ccccc2c(=O)[nH]1)c1ccccc1	>=50%	>=50%	5.47	4.09					
O=C(/C=C/c1cccnc1)c1nc2ccccc2c(=O)[nH]1	>=50%	>=50%	> 20	> 20					
O=C(/C=C/c1ccc(Br)cc1)c1nc2ccccc2c(=O)[nH]1	>=50%	>=50%	> 20	> 20					
Cc1ccccc1C(=O)/C=C/c1nc2ccccc2c(=O)[nH]1	>=50%	>=50%	4.14	4.2	10.4	6.19	6.45	10.5	13.3
O=C(/C=C/c1ccccc1)c1nc2ccccc2c(=O)[nH]1	< 50%	>=50%	> 20	> 20					
O=C(/C=C/c1ccc([N+](=O)[O-])cc1)c1nc2ccccc2c(=O)[nH]1	>=50%	>=50%	13.2	> 20					
COc1cc(/C=C/C(=O)c2nc3ccccc3c(=O)[nH]2)cc(OC)c1	>=50%	>=50%	15.8	16.8					
O=C(/C=C/c1nc2ccccc2c(=O)[nH]1)c1ccc(F)cc1	< 50%	< 50%	> 20	> 20					
O=C(/C=C/c1ccc(Cl)cc1)c1nc2ccccc2c(=O)[nH]1	>=50%	>=50%	15.6	> 20					
O=C(/C=C/c1cccs1)c1nc2ccccc2c(=O)[nH]1	>=50%	>=50%	> 20	> 20					
COc1cccc(C(=O)/C=C/c2nc3ccccc3c(=O)[nH]2)c1	>=50%	>=50%	12	12.9					
COc1ccc(/C=C/C(=O)c2nc3ccccc3c(=O)[nH]2)cc1	< 50%	< 50%	> 20	> 20					
O=C(/C=C/c1nc2ccccc2c(=O)[nH]1)c1ccc(Cl)c(Cl)c1	>=50%	>=50%	17	8.21					
